Our source for the IC50, Ki and Activity values is ChEMBL document CHEMBL2407090, “Design, synthesis, and optimization of novel epoxide incorporating peptidomimetics as selective calpain inhibitors” (J Med Chem, 2013).

One may read the pIC50 as the negative decadic logarithm of the IC50, by convention in mol/L. Read a high pIC50 as a low IC50. For orientation: pKi means the negative decadic logarithm of the Ki, by convention in mol/L. Higher therefore signals a low Ki.

pIC50, pKi: −log10 of the molar value. Where only a bound is given, the exact number is not on record here.

For assay [1], the target named is T1, Calpain-1 catalytic subunit (Homo sapiens, UniProt P07384).
T1 sequence (P07384 whole entry): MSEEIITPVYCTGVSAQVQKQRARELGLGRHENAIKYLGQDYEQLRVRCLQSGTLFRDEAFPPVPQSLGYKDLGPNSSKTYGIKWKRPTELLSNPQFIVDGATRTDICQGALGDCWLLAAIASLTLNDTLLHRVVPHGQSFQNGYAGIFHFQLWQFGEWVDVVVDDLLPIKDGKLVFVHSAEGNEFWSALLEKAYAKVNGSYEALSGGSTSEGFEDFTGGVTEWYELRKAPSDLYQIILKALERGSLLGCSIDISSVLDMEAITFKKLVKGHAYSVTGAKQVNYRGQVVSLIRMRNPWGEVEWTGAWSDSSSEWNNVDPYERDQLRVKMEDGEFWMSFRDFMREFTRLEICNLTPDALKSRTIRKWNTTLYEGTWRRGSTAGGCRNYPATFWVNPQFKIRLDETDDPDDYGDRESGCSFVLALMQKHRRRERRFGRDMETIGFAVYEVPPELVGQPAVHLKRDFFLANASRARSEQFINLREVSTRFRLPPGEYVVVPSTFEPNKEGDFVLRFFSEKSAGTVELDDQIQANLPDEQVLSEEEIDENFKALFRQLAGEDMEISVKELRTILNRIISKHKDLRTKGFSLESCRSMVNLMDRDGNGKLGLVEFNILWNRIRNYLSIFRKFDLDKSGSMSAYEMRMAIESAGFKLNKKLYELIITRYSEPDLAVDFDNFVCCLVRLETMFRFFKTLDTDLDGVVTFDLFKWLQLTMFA
Description: Inhibition of human erythrocyte full length Cal1 using (DABCYL)TPLK-SPPSPR-(EDANS) as substrate after 20 min by FRET assay.

Another assay concerns the target T2, Papain (Carica papaya, UniProt P00784).
T2 sequence (P00784 whole entry): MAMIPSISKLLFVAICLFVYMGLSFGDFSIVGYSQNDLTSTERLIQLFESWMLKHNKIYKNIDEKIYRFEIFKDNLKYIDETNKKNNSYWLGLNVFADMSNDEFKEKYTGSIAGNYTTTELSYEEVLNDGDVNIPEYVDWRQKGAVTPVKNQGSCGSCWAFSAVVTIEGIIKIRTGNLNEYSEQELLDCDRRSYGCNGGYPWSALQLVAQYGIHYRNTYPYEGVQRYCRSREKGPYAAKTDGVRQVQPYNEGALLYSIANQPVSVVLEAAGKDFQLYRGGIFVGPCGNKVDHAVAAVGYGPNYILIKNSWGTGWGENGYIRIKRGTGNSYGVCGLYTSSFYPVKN
Description: Inhibition of papain after using SucLLVYAMC as substrate by FRET assay. The method, boiled down: (§1)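 Enzyme (full-length porcine calpain 156 nM, with 1 mM CaCl2; or papain 236 pM) in 50 mM HEPES pH 7.6, 100 mM NaCl, 1 mM TCEP, 30 μM Suc-LLVY-AMC, inhibitor 0.5–50 μM; organic solvent <2 %, 30 °C. AMC release followed over time (Ex 346/Em 444 nm). Inhibition constants from varied enzyme and inhibitor concentrations; mean ± S.D. of triplicates.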

Assay [2] concerns the target T3, Calpain-1 catalytic subunit (Rattus norvegicus) (UniProt P97571).
T3 sequence (whole entry): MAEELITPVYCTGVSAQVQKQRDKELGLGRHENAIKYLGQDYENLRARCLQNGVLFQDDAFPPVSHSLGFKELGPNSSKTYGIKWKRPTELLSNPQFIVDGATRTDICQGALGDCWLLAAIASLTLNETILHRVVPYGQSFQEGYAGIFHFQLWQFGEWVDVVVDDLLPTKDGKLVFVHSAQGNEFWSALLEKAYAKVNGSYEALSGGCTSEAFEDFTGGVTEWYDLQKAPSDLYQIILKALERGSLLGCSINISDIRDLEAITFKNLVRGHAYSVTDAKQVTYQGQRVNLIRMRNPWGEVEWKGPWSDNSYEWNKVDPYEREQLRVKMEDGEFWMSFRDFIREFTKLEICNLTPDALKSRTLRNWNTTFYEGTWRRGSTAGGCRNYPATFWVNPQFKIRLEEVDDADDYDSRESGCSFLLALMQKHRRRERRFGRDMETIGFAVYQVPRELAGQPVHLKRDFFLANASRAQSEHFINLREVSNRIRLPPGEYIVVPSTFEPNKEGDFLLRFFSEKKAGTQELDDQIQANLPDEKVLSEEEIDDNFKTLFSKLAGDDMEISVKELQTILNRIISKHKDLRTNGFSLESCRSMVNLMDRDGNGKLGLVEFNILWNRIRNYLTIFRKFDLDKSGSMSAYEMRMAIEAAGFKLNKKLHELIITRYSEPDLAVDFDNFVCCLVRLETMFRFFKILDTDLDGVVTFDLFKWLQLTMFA
Description: Binding affinity to recombinant rat […] Cal1 catalytic domain expressed in Escherichia coli BL21(DE3) assessed as modification of active site cysteine at 1 uM by LC-MS/MS analysis.

Assay [3] deals with T4, Calpain-1 catalytic subunit (Sus scrofa, UniProt P35750).
T4 sequence (P35750 whole entry): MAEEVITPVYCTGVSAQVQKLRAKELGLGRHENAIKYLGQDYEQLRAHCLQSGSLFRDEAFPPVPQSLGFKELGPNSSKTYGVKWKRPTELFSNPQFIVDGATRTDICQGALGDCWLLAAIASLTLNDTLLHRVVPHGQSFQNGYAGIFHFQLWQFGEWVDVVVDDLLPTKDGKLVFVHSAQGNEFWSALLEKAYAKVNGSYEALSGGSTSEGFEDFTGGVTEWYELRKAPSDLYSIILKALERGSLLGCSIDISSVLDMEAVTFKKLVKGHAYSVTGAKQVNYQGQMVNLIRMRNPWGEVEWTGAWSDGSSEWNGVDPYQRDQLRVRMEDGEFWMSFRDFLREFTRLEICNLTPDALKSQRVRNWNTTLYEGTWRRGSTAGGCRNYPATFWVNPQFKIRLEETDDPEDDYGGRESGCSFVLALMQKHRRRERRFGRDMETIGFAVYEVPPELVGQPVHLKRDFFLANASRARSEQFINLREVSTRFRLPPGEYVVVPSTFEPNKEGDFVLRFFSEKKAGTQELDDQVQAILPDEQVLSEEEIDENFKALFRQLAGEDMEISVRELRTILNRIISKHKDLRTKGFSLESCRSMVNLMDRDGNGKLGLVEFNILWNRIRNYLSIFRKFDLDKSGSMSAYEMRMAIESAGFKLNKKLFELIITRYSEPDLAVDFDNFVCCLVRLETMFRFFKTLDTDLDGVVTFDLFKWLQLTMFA
Description: Inhibition of pig full length Cal1 after using SucLLVYAMC as substrate by FRET assay. The method, boiled down:
as §1

In assay [1], `CC(C)C[C@H](NC(=O)[C@H]1O[C@@H]1C(=O)O)C(=O)NCCCCNC(=O)CCCC[C@@H]1SC[C@@H]2NC(=O)N[C@@H]21` had a pIC50 of 7.00.

As for `CC(C)C[C@H](NC(=O)[C@H]1O[C@@H]1C(=O)O)C(=O)NCCCCN=C(N)N` [E-64], the pKi on Papain is 5.29; in assay [3], 5.40. Besides, the Activity result in assay [2] was “Dose-dependent effect”. The pIC50 in assay [1] is 7.00.

As to `Cc1cc(C)c(-n2cc(CNC(=O)[C@H](Cc3cscn3)NC(=O)[C@H]3O[C@@H]3C(=O)O)nn2)c(C)c1`, in assay [1], the pIC50 is < 6.00.

Consider `O=C(NCc1cn(-c2c(F)cccc2F)nn1)[C@H](Cc1cscn1)NC(=O)[C@H]1O[C@@H]1C(=O)O`, for which the pIC50 in assay [1] is < 6.00.

On to `CC(C)C[C@H](NC(=O)[C@H]1O[C@@H]1C(=O)O)C(=O)NCCCCNS(=O)(=O)c1ccc(F)cc1`, for which the pIC50 in assay [1] is 6.82.

As to `O=C(Nc1nc(-c2ccc(F)cc2)cs1)[C@H](Cc1cscn1)NC(=O)[C@H]1O[C@@H]1C(=O)O`, the pKi at Papain is 5.27; in assay [3] it was 5.59. In addition, the pIC50 in assay [1] is 7.00.

Regarding `NS(=O)(=O)c1ccc(-n2cc(CNC(=O)[C@H](Cc3cscn3)NC(=O)[C@H]3O[C@@H]3C(=O)O)nn2)cc1`, the pIC50 in assay [1] was < 6.00.

`O=C(NCc1cn(-c2cc(C(F)(F)F)cc(C(F)(F)F)c2)nn1)[C@H](Cc1cscn1)NC(=O)[C@H]1O[C@@H]1C(=O)O`: the pIC50 in assay [1] is < 6.00.

With `CC(C)C[C@H](NC(=O)[C@H]1O[C@@H]1C(=O)O)C(=O)Nc1nc(-c2ccc(F)cc2)cs1`, the pKi on Papain was 5.79. In addition, the Activity entry in assay [2] is “Dose-dependent effect”.

For `CC(C)C[C@H](NC(=O)[C@H]1O[C@@H]1C(=O)O)C(=O)NCCCCNC(=O)CCCCC1CCSS1` (stereo partly specified), the pIC50 in assay [1] was 7.00.
